These results are taken from ChEMBL document CHEMBL1135883, “A comprehensive study of the active site residues of DT-diaphorase: rational design of benzimidazolediones as DT-diaphorase substrates” (J Med Chem, 2002).

Assay [1] has as its target NAD(P)H dehydrogenase [quinone] 1 (Homo sapiens) (UniProt P15559). Briefly: Evaluated for the kinetic parameter (Kcat) using recombinant DT-Diaphorase, value calculated from Lineweaver-Burke plot. In a few lines:
(§1)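 Recombinant human DT-diaphorase (1.4 × 10^-9 M final) with NADH (0.3 mM final) and quinone substrate (1.3 × 10^-6 to 6.7 × 10^-5 M final; 4.0 mM DMSO stock) in 0.05 M Tris pH 7.4. Anaerobic Thunberg cuvettes, argon-purged 20 min, 30 °C. Initial rates from 336 nm absorbance over 10 min. Δε from absorbance before and after complete reduction. kcat and Km from Lineweaver–Burke plot.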

For assay [2] the target is unchanged. Briefly: Ratio Kcat/Km provides the apparent second-order rate constant of the enzymatic transformation of DT-Diaphorase. In a few lines: as §1
Assay [3] has the same target. Nature of the assay: The ratio Kcat/Km provides the apparent second-order rate constant of the enzymatic transformation DT-Diaphorase. The essentials:
as §1

Sequence of NAD(P)H dehydrogenase [quinone] 1 (Homo sapiens) (P15559 whole entry): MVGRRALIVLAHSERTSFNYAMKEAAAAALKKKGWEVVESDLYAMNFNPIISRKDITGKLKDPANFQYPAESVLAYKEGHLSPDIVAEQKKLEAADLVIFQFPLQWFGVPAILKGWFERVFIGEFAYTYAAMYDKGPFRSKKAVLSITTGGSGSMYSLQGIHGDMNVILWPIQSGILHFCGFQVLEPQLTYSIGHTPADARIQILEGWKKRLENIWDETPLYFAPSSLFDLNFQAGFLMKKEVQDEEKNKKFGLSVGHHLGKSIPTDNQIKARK

Turning to `O=C1c2nc3n(c2C(=O)c2c1nc1n2CCCC1)CCCC3`, in assay [1], the k cat is 3.74 s⁻¹. For the same compound, in assay [2], the k cat/Km came to 1.45e+06 M⁻¹ s⁻¹.
As for `CC1=C(N2CC2)C(=O)c2nc3n(c2C1=O)CC[C@@H]3N`, the k cat in assay [1] was 2.64 s⁻¹. In assay [2], the k cat/Km came out at 1.39e+06 M⁻¹ s⁻¹.
For `CC1=C(N2CC2)C(=O)c2nc3n(c2C1=O)CC[C@@H]3NC(=O)N(C)C`, the k cat in assay [1] was 3.96 s⁻¹. In assay [2], the k cat/Km was found to be 940000 M⁻¹ s⁻¹.
Regarding `CC(=O)NC1=C(C)C(=O)c2c(nc3n2CC[C@H]3OC(C)=O)C1=O`, the k cat in assay [1] was 3.81 s⁻¹. In assay [2], the k cat/Km was 154000 M⁻¹ s⁻¹.
As to `CC1=C(N2CC2)C(=O)c2nc3n(c2C1=O)CC[C@H]3NC(=O)N(C)C`, the k cat in assay [1] is 9.56 s⁻¹. In addition, the k cat/Km in assay [2] amounted to 2.13e+06 M⁻¹ s⁻¹.
For `COCC(=O)O[C@H]1CCn2c1nc1c2C(=O)C(C)=C(NC(C)=O)C1=O`, the k cat in assay [1] is 1.74 s⁻¹. For the same compound, the k cat/Km in assay [2] stood at 69000 M⁻¹ s⁻¹.
Take `CC(=O)NC1=C(C)C(=O)c2c(nc3n2CC[C@@H]3OC(C)=O)C1=O`: in assay [1], the k cat was 3.85 s⁻¹. Further, the k cat/Km in assay [2] turned out to be 472000 M⁻¹ s⁻¹.
Consider `CC1=C(N2CC2)C(=O)c2nc3n(c2C1=O)CCC[C@@H]3N`, for which, in assay [1], the k cat is 2.97 s⁻¹. Moreover, the k cat/Km in assay [3] turned out to be 188000 M⁻¹ s⁻¹.
In the case of `CC1=C(N2CC2)C(=O)c2nc3n(c2C1=O)CCC[C@H]3N`, the k cat in assay [1] is 4.92 s⁻¹. Also, the k cat/Km in assay [2] worked out at 106000 M⁻¹ s⁻¹.
For `CC1=C(N2CC2)C(=O)c2nc3n(c2C1=O)CC[C@H]3NC(N)=O`, the k cat in assay [1] is 2.7 s⁻¹. The k cat/Km in assay [2] is 890000 M⁻¹ s⁻¹.
For `CC(=O)N[C@H]1CCn2c1nc1c2C(=O)C(C)=C(N2CC2)C1=O`, in that order: 1.87 s⁻¹ and 520000 M⁻¹ s⁻¹.
In the case of `O=C1c2nc3n(c2C(=O)c2c1nc1n2CCC1)CCC3`, in assay [1], the k cat was 3.81 s⁻¹. In assay [3], the k cat/Km was found to be 118000 M⁻¹ s⁻¹.
Regarding `CC(=O)N[C@@H]1CCn2c1nc1c2C(=O)C(C)=C(N2CC2)C1=O`, in assay [1], the k cat was 1.47 s⁻¹. Moreover, the k cat/Km in assay [3] worked out at 920000 M⁻¹ s⁻¹.
`CC1=C(N2CC2)C(=O)c2nc3n(c2C1=O)CC[C@H]3N`: the k cat in assay [1] was 3.26 s⁻¹. Also, the k cat/Km in assay [2] was 640000 M⁻¹ s⁻¹.
Turning to `CC1=C(N2CC2)C(=O)c2nc3n(c2C1=O)CC[C@@H]3NC(N)=O`, the k cat in assay [1] is 2.4 s⁻¹. In addition, in assay [3], the k cat/Km is 1.2e+06 M⁻¹ s⁻¹.
Regarding `COCC(=O)O[C@@H]1CCn2c1nc1c2C(=O)C(C)=C(NC(C)=O)C1=O`, in assay [1], the k cat was 4.84 s⁻¹. The k cat/Km in assay [3] came out at 40000 M⁻¹ s⁻¹.
